Experimental data as given in ChEMBL document CHEMBL2062507, “Myxobacteria versus sponge-derived alkaloids: the bengamide family identified as potent immune modulating agents by scrutiny of LC-MS/ELSD libraries” (Bioorg Med Chem, 2012).
Activity calls are given as the source filed them. The calls are words filed in the database; no cut-off is given here.

Experiments:
RAW264.7 [1] = experiment: Cytotoxicity against mouse RAW264.7 cells after 18 hrs by MTT assay; type: cell-based; settings: RAW264.7, 18 h
[2] = Inhibition of LPS-stimulated NFkappaB activation transfected in mouse RAW264.7 cells after 18 hrs by luciferase reporter gene assay; settings: RAW264.7, 18 h
HCT-116 = experiment: Cytotoxicity against human HCT116 cells after 48 hrs by SRB assay; type: functional, cell-based; settings: HCT-116, 48 h
RAW264.7 [3] = experiment: Antiinflammatory activity in mouse RAW264.7 cells assessed as inhibition of LPS-stimulated TNFalpha expression up to 10 uM by quantitative RT-PCR analysis; type: functional, cell-based
How it was run: (§1)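 LPS (100 ng/mL)-stimulated RAW264.7 cells co-treated with compound at 0.01–10 μM. Total RNA (0.5 μg) DNase I-treated, reverse transcribed, cDNAs pooled per condition, SYBR Green real-time PCR array. mRNA normalised to GAPDH. Three independent experiments, one-way ANOVA, p<0.05 taken as significant.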

RAW264.7 [4] = experiment: Antiinflammatory activity in mouse RAW264.7 cells assessed as inhibition of LPS-stimulated IL-6 expression up to 10 uM by quantitative RT-PCR analysis; type: functional, cell-based; how it was run: as §1
RAW264.7 [5] = experiment: Antiinflammatory activity in mouse RAW264.7 cells assessed as inhibition of LPS-stimulated MCP1 expression up to 10 uM by quantitative RT-PCR analysis; type: functional, cell-based; how it was run: as §1
RAW264.7 [6] = experiment: Antiinflammatory activity in mouse RAW264.7 cells assessed as inhibition of LPS-stimulated iNOS expression up to 10 uM by quantitative RT-PCR analysis; type: functional, cell-based; how it was run: as §1
RAW264.7 [7] = experiment: Antiinflammatory activity in mouse RAW264.7 cells assessed as inhibition of LPS-stimulated nitric oxide production up to 10 uM after 30 mins by Greiss method; type: functional, cell-based
How it was run: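 RAW264.7 cells grown 24 h in RPMI1640 in 96-well plates, then given fresh medium with compound and E. coli 055:B5 LPS. Supernatant mixed with Griess reagent (sulfanilamide, N-1-naphthylethylenediamine, H3PO4) for 30 min at room temperature in the dark. Absorbance read at 530 nm and converted to nitrite using a sodium nitrite standard curve.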

RAW264.7 [8] = experiment: Inhibition of LPS-stimulated NFkappaB activation transfected in mouse RAW264.7 cells at 0.01 to 10 uM after 4 hrs by measuring IKappaBalpha phosphorylation by Western blot analysis; type: cell-based
How it was run: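 RAW264.7 cells grown near confluent in 6-well plates and given increasing compound concentrations with LPS for 4 h at 37 °C. Lysed in SDS loading buffer, run on 4–15% SDS-PAGE gels and blotted. Probed with anti-phospho-IκB and anti-IκB (1:1000), then HRP secondary. Detected by chemiluminescence on film, β-actin as loading control.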

Row | SMILES | IC50 (RAW264.7 [1]) | IC50 [2] | IC50 (HCT-116) | Activity (RAW264.7 [3]) | IC50 (RAW264.7 [3]) | Activity (RAW264.7 [4]) | IC50 (RAW264.7 [4]) | Activity (RAW264.7 [5]) | IC50 (RAW264.7 [5]) | Activity (RAW264.7 [6]) | Activity (RAW264.7 [7]) | inhibition (RAW264.7 [8])
1 | CO[C@@H](C(=O)N[C@H]1CC[C@@H](OC(=O)C2CCCCC2)CN(C)C1=O)[C@H](O)[C@@H](O)[C@H](O)/C=C/C(C)(C)C | > 50 µM | 500 nM | 40 nM |  |  |  |  |  |  |  |  | 
2 | CCC(C)/C=C/[C@@H](O)[C@H](O)[C@@H](O)[C@@H](OC)C(=O)N[C@H]1CCCCNC1=O (mixture of isomers) | > 50 µM | 2000 nM | 1100 nM |  |  |  |  |  |  |  |  | 
3 | CCC(C)/C=C/[C@@H](O)[C@H](O)[C@@H](O)[C@@H](OC)C(=O)N[C@H]1CCCCN(C)C1=O (mixture of isomers) | > 50 µM | 2000 nM | 1500 nM |  |  |  |  |  |  |  |  | 
4 | CCCCCCCCCCCCCC(=O)O[C@H]1CC[C@H](NC(=O)[C@H](OC)[C@H](O)[C@@H](O)[C@H](O)/C=C/C(C)C)C(=O)NC1 [BENGAMIDE A] | > 50 µM | 75 nM | 18 nM | Dose-dependent effect | 500 nM | Dose-dependent effect | 1000 nM | Dose-dependent effect | 500 nM | inactive | inactive | Active
5 | CCCCCCCCCCCCCC(=O)O[C@H]1CC[C@H](NC(=O)[C@H](OC)[C@H](O)[C@@H](O)[C@H](O)/C=C/C(C)C)C(=O)N(C)C1 [BENGAMIDE B] | > 50 µM | 85 nM | 2 nM | Dose-dependent effect | 500 nM | Dose-dependent effect | 500 nM | Dose-dependent effect | 500 nM | inactive | inactive | Active
6 | CO[C@@H](C(=O)N[C@H]1CCCCNC1=O)[C@H](O)[C@@H](O)[C@H](O)/C=C/C(C)C [BENGAMIDE E] | > 50 µM | 7500 nM | 60 nM |  |  |  |  |  |  |  |  | Active
7 | CCCCCCCCCCCCCC(=O)O[C@H](/C=C/C(C)C)[C@H](O)[C@@H](O)[C@@H](OC)C(=O)N[C@H]1CCCCNC1=O [BENGAMIDE P] |  |  | 730 nM |  |  |  |  |  |  |  |  | 
8 | CC1=C(O)C(=O)C=C2C1=CC=C1[C@@]2(C)CC[C@@]2(C)[C@@H]3C[C@](C)(C(=O)O)CC[C@]3(C)CC[C@]12C [CELASTROL] | > 50 µM | 200 nM |  |  |  |  |  |  |  |  |  | 
